# High-throughput results from PubChem BioAssay.
# RAM inhibit – yeast RAM network inhibition; 190,000 tested, 1.8% active; AID 868; inhibition, % at 50 µM; S. cerevisiae dse1pr::URA3 reporter, 5-FOA growth OD615, 2 d; analog-sensitive cbk1-as2 kinase mutant strain;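 active = inhibition above a set limit, 3 SD over mean compound inhibition, cut at about 8.4% in these data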;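 also: 0% = DMSO-only wells with no growth and 100% = 10 µM 1-NA-PP1 full growth; inhibition rescues growth on 5-FOA so higher OD means more RAM inhibition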
# NPY-Y1 antag – antagonists of human neuropeptide Y receptor Y1. P25929. 200,000 tested, 1% active. AID 1040. inhibition, % at 3.6 µM. HEK293-CNG Y1 cells, membrane potential fluorescence; NPY at EC95, then isoproterenol;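 active = inhibition above the campaign mean inhibition of all tested compounds plus 3 SD, cut at about 20% in these data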;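 also: 0% = DMSO wells given NPY plus isoproterenol and 100% = isoproterenol alone without NPY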
# Target sequence (P25929 whole entry, looked up): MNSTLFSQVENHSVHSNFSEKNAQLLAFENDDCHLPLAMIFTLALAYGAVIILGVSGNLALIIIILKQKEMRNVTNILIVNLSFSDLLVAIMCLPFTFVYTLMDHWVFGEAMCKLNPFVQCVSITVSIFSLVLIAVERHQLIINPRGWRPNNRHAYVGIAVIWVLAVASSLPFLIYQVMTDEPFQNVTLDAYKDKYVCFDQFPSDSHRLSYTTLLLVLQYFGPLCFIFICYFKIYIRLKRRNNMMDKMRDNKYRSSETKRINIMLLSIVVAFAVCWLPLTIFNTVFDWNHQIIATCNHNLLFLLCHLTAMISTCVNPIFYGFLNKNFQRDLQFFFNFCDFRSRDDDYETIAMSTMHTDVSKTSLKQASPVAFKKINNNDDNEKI
#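 Material: HEK293 cells co-expressing NPY Y1 receptor and cyclic-nucleotide gated channel. Timing: compound incubation 1 h at room temperature, readout 45 min post-stimulation. Signal: fluorescence, membrane potential probe.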
# WT yeast gro inh – growth inhibition of WT yeast, mitochondrial fusion screen; mitochondrial fusion phenotypic screen, WT strain; inhibition, % at 10 µM; 190,000 tested, 2.1% active; AID 1362; in the data active = inhibition above about 58%; tested in S. cerevisiae
# NPY2 pot ag – human NPY-Y2 potentiation or agonism, primary screen. P49146. cells expressing NPY-Y2, potentiator/agonist read-out. activation, % at 3.6 µM. 220,000 tested, 0.45% active. AID 1359; in the data active = activation above about 27%;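 also: cells stimulated with NPY near EC25 plus isoproterenol at EC100; 0% = vehicle plus submaximal agonist and 100% = vehicle plus saturating agonist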
# NPY-Y1 PAM-ag – potentiates or activates human NPY-Y1 receptor; AID 1304; activation, % at 3.6 µM; NPY-Y1 expressing cells, potentiator/agonist activation; 220,000 tested, 0.37% active; in the data active = activation above about 33%, passing the limit was not always enough;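 also: cells stimulated with NPY at EC10 then isoproterenol at EC100; 0% = low agonist plus stimulus and 100% = saturating agonist plus stimulus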
# NPY Y2 blocker – blocks the human neuropeptide Y Y2 receptor; P49146; NPY-Y2 expressing cells, antagonist mode; inhibition, % at 2.7 µM; 140,000 tested, 0.99% active; AID 793; in the data active = inhibition above about 17%;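 also: 0% = vehicle with agonist challenge and 100% = reference antagonist with challenge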
# * = called active by the depositor; · = not tested or not shown; ! = not confirmed by another sample. Most compounds without a hit are left out; they make up all but 4.9% or so of the library.
SMILES,RAM inhibit,NPY-Y1 antag,WT yeast gro inh,NPY2 pot ag,NPY-Y1 PAM-ag,NPY Y2 blocker
O=C1CCCC2=C1C(c1ccc(Cl)cc1)C1C(=O)c3ccccc3C1=N2 (configuration not stated),4.0,-13.8,3.3,28.1,16.2,-6.3
O=C(Nc1ccccc1Cl)c1cc(S(=O)(=O)N2CCOCC2)cs1,3.3,0.3,-3.6,-14.5,-0.7,1.1
COC(=O)c1ccc(CNC(=O)COC(=O)COc2ccc(OC)cc2)cc1,-0.1,-3.7,-10.5,-1.1,4.1,·
COc1cc(N)ccc1NC(=O)c1cccs1,1.6,-6.3,-5.0,-5.7,10.2,4.8
Cc1ccccc1C(=O)NC(=S)NCCC1=CCCCC1,0.9,10.5,71.2*,-29.4,-13.8,·
CCCc1nn(C)c(C(=O)Nc2ccc(Cl)cc2)c1Cl,2.7,8.4,6.7,-8.2,-12.0,7.7
O=C(NCNC(=O)c1ccccc1)c1ccccc1,2.3,3.2,2.8,6.1,6.5,-0.4
c1ccc(-c2noc(CN3CCN(C(c4ccccc4)c4ccccc4)CC3)n2)cc1,0.9,-3.2,74.8*,-0.5,-9.2,1.0
COc1ccc(Nc2nc3ccccc3nc2NS(=O)(=O)c2cccs2)c(OC)c1,·,·,·,8.9,44.7,·
O=C(Nc1ccc(-n2cnnn2)cc1)C(c1ccccc1)c1ccccc1,3.2,-0.2,-10.8,6.1,-0.4,·
COc1ccc(OCC(=O)Nc2sc3c(c2C(=O)NCC2CCCO2)CCC3)cc1 (configuration not stated),9.0*,1.9,4.0,-24.9,-4.0,-1.4
CCOC(=O)c1c(NC(=O)c2cccs2)sc(C)c1CC,11.3*,3.2,4.0,-18.0,-19.2,3.2
CC1=NN(C(N)=S)C(=O)C1N=Nc1c(C)cc(C)cc1C (configuration not stated),-0.3,19.7,60.6*,7.0,-12.8,7.5
Cc1c(NC(=O)c2cc(-c3ccccc3O)on2)c(=O)n(-c2ccccc2)n1C,·,·,·,-2.4,-22.6,·
CN(C)CCOC(c1ccccc1)c1ccccc1,·,0.9,-1.3,101.3*!,107.5*!,2.5
Cc1ccc2cc(C#N)c(SCC(=O)N3CCCc4ccccc43)nc2c1,2.1,1.8,-8.0,10.5,-17.6,1.1
CC1CCN(C(=O)CSc2nc3ccccc3s2)CC1,1.2,10.6,2.9,-22.5,-16.5,12.6
CCOc1cc(/C=C2\CCCC(C(=O)C(F)(F)F)=C2O)ccc1O,9.1*,2.2,12.6,-9.9,-7.1,0.1
COc1cc(C2=NOC(C(=O)NCc3ccc(F)cc3)C2)cc(OC)c1OC (configuration not stated),2.8,16.3,0.0,-22.8,-26.5,4.9
COC(=O)c1ccc(-n2nnnc2SCc2ccccc2OC)cc1,9.6*,4.2,-7.3,-22.1,-8.6,7.6
COc1ccc(CCN(Cc2nc(-c3ccccc3)no2)Cc2nc(-c3ccccc3)no2)cc1OC,9.0*,3.5,2.9,4.3,4.6,2.6
C=CCNC(=S)NN=C1CCCCCCC1,0.7,-2.8,59.6*,3.1,-6.6,·
CC(C)c1ccc(S(=O)(=O)Nc2ccc(SC(F)F)cc2)cc1,5.2,0.4,85.0*,-7.4,7.7,0.0
COC(=O)c1cc(OC)c(OC)cc1NC(=O)c1cc(OC)cc(OC)c1,6.0,-0.1,15.2,4.3,0.8,·
OC1(c2ccc(F)cc2)CN(c2ccccc2)C2=[N+]1CCS2 (configuration not stated),0.0,4.7,-0.9,92.5*,108.2*,5.5
SMILES,RAM inhibit,NPY-Y1 antag,WT yeast gro inh,NPY2 pot ag,NPY-Y1 PAM-ag,NPY Y2 blocker
O=C(CN(c1cccc(C(F)(F)F)c1)S(=O)(=O)c1ccc(Cl)c([N+](=O)[O-])c1)NCc1ccccc1,7.5,-10.2,-6.7,60.9*,81.2*,-1.4
O=[N+]([O-])c1ccc(O)c(NC(=S)Nc2ccccc2)c1,1.2,-1.3,16.0,-0.7,-20.2,-1.9
CCCCC(CCC(=O)O)(C(=O)OCC)c1csc(Nc2ccc(C)cc2)n1 (configuration not stated),3.8,7.4,-12.5,-8.9,4.6,·
S=C(Nc1ccc(Cl)c(Cl)c1)NC1CCN(Cc2ccccc2)CC1,1.8,-4.7,73.7*,19.5,21.2,-3.0
C=C(C)COc1ccc(-c2nc(N)ncc2Oc2ccccc2OC)c(O)c1,3.0,-4.1,-8.0,13.3,12.8,-2.1
COc1ccc(CNC(=S)N/N=C(\C)c2ccc(OC)cc2)cc1,·,·,·,-36.0,-22.4,·
COc1ccccc1N1CCN(C(=O)c2ccc(CSc3ccccc3)cc2)CC1,9.8*,-1.6,61.4*,-5.5,-3.5,4.5
CC(=O)C1=C(C)N(CC2CC2)C(=O)N[C@H]1c1ccc(Br)cc1,2.4,-3.0,-2.5,-2.4,-12.7,0.6
Cc1cccc(Nc2nc(-c3ccncc3)cs2)c1,1.6,-20.7,38.1,35.0*,47.0*,·
Cc1cccc2sc(NC(=O)CN3C(=O)C4CC=CCC4C3=O)nc12 (configuration not stated),0.4,0.7,-6.0,-16.0,-19.1,·
Cn1cnnc1SCC(=O)Nc1ccccc1C(=O)NC1CC1,-0.8,3.9,-17.8,-16.2,1.2,1.2
O=C(N/N=C/c1c[nH]c2ccccc12)C1CC1(c1ccccc1)c1ccccc1 (configuration not stated),7.5,-0.5,80.7*,19.0,23.4,-2.0
CCCCOc1ccc(C2C3CN(C(=O)OCC)CC=C3C(C#N)=C(N)C2(C#N)C#N)cc1OC (configuration not stated),3.6,-0.6,61.9*,14.8,-16.3,1.7
O=C(NC1=C(Nc2ccc(F)cc2)C(=O)c2ccccc2C1=O)c1ccc(Cl)cc1,2.9,0.9,67.3*,17.4,3.8,-7.6
CS(=O)(=O)N1CCC(C(=O)Nc2cccc(C(F)(F)F)c2)CC1,-0.7,2.4,-13.1,0.7,13.6,-0.1
NCCc1c(-c2ccccc2)n(-c2ccccc2)c2ccccc12,0.8,18.9,87.0*,0.3,5.1,·
C/C(=N\Nc1cccc(Cl)c1)c1ccncc1,-0.2,-12.3,62.5,39.8*,39.0*,·
CC(C)(C)NC(=O)CN(c1cccc([N+](=O)[O-])c1)S(=O)(=O)c1ccccc1,-0.5,-1.6,-7.9,-4.9,7.3,·
Cc1cc(C)cc(-n2c(C)cc(/C=N/NC(=O)CN(c3c(C)cccc3C)S(C)(=O)=O)c2C)c1,1.7,5.8,60.3*,-12.5,-3.0,9.1
Cc1nn(C)cc1/C=N\NC(=O)Cc1ccc([N+](=O)[O-])cc1,-0.7,4.3,1.1,8.7,3.1,0.5
C=CCOc1c(Br)cc(CNc2ccc(NC(=O)CCC)cc2)cc1OCC,3.2,-0.8,22.1,13.3,36.8,-2.7
O=c1cc(-c2ccc(O)cc2)oc2cc(O)c(C3OC(CO)C(O)C(O)C3O)c(O)c12 (configuration not stated),1.0,-0.6,0.7,-11.3,-10.1,·
Cn1nc(C(F)(F)F)c(/C=N/OCc2c(Cl)cccc2Cl)c1Cl,0.2,12.8,-1.9,-6.0,-9.6,11.6
CCOc1ccc(Br)cc1C1C(C(=O)OC)=C(N)Oc2cc(N(C)C)ccc21 (configuration not stated),2.4,-0.4,58.6*,20.6,14.8,7.2
CC(=O)c1ccc(Sc2ccccc2)c([N+](=O)[O-])c1,·,·,·,13.7,7.8,·
N=c1n(CCN2CCCC2)c2ccccc2n1CC(O)c1ccco1 (configuration not stated),3.3,4.9,40.3,-4.3,-9.5,3.7
